Measured values as given in ChEMBL document CHEMBL4732114, “Design and structural optimization of novel 2H-benzo[h]chromene derivatives that target AcrB and reverse bacterial multidrug resistance” (Eur J Med Chem, 2021).
Converted amounts (≈) assume the structure as drawn. The source made the active and inactive calls. The calls are words filed in the database; no cut-off is given here.

Legend:
[1] = target: T1, Multidrug efflux pump subunit AcrB (Escherichia coli (strain K12)) (UniProt P31224); experiment: Inhibition of AcrB in multidrug-resistant Escherichia coli BW25113 assessed as potentiation of tetraphenylphosphonium-induced antibacterial activity by measuring tetraphenylphosphonium MIC at 16 ug/ml by checkerboard titration method (reference value: 1024 ug/ml); conditions: dose 16.0 µg/ml
T1 sequence (whole entry): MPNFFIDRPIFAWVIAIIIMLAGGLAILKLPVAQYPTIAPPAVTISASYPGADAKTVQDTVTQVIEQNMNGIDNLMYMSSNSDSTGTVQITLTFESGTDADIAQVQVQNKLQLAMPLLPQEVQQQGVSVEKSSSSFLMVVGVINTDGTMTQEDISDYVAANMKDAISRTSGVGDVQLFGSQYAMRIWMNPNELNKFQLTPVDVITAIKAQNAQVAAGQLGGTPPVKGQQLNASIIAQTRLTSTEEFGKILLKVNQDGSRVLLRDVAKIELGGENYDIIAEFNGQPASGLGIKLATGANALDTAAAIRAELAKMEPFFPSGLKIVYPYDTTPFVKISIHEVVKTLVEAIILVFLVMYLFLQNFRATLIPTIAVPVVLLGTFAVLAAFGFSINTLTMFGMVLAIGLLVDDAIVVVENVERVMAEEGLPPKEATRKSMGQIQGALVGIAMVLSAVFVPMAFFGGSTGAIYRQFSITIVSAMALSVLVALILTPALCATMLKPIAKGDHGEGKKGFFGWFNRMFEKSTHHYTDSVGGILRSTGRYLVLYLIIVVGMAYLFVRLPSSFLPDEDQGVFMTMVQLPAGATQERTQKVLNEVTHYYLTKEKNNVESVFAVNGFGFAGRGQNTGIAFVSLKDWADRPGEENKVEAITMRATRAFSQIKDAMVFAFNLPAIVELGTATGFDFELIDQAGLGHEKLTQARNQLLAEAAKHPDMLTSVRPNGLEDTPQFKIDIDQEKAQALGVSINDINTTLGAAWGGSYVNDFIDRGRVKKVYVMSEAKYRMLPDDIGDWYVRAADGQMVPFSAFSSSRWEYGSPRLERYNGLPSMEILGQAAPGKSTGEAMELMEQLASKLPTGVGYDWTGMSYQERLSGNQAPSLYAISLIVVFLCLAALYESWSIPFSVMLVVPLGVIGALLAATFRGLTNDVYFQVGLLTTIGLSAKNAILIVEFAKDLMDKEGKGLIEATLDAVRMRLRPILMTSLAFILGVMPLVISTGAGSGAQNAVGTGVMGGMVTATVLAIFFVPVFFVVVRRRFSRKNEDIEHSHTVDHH

[2] = target: T1, Multidrug efflux pump subunit AcrB (Escherichia coli (strain K12)); experiment: Inhibition of AcrB in multidrug-resistant Escherichia coli BW25113 assessed as potentiation of levofloxacin-induced antibacterial activity by measuring levofloxacin MIC at 128 ug/ml by checkerboard titration method (reference value: 0.06 ug/ml); conditions: dose 128.0 µg/ml
[3] = target: T1, Multidrug efflux pump subunit AcrB (Escherichia coli (strain K12)); experiment: Inhibition of AcrB in Escherichia coli BW25113 assessed as reduction in glucose-induced nile red efflux at 100 uM preincubated for 15 mins followed by nile red addition and incubated for 3 hrs in shaker in presence of CCCP by fluorimetric analysis; conditions: time 3.25 hrs
In short: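 Wild-type and AcrB-deleted cells were preloaded with Nile Red, with or without compound. Fluorescence was recorded, and efflux was triggered at 100 s with 0.2% glucose. Traces were compared with the deletion-strain level. Triplicate experiments used different cell batches.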

[4] = target: T1, Multidrug efflux pump subunit AcrB (Escherichia coli (strain K12)); experiment: Inhibition of AcrB in multidrug-resistant Escherichia coli BW25113 assessed as potentiation of tetraphenylphosphonium-induced antibacterial activity by measuring tetraphenylphosphonium MIC at 128 ug/ml by checkerboard titration method (reference value: 1024 ug/ml); conditions: dose 128.0 µg/ml
[5] = target: T1, Multidrug efflux pump subunit AcrB (Escherichia coli (strain K12)); experiment: Inhibition of AcrB in multidrug-resistant Escherichia coli BW25113 assessed as potentiation of chloramphenicol-induced antibacterial activity by measuring chloramphenicol MIC at 8 ug/ml by checkerboard titration method (reference value: 8 ug/ml); conditions: dose 8.0 µg/ml
[6] = target: T1, Multidrug efflux pump subunit AcrB (Escherichia coli (strain K12)); experiment: Inhibition of AcrB in multidrug-resistant Escherichia coli BW25113 assessed as potentiation of levofloxacin-induced antibacterial activity by measuring levofloxacin MIC at 32 ug/ml by checkerboard titration method (reference value: 0.06 ug/ml); conditions: dose 32.0 µg/ml
[7] = target: T1, Multidrug efflux pump subunit AcrB (Escherichia coli (strain K12)); experiment: Inhibition of AcrB in multidrug-resistant Escherichia coli BW25113 assessed as potentiation of tetraphenylphosphonium-induced antibacterial activity by measuring tetraphenylphosphonium MIC at 32 ug/ml by checkerboard titration method (reference value: 1024 ug/ml); conditions: dose 32.0 µg/ml
[8] = Toxicity in multidrug-resistant Escherichia coli BW25113 assessed as growth inhibition by two-fold broth dilution method
[9] = target: T1, Multidrug efflux pump subunit AcrB (Escherichia coli (strain K12)); conditions: Escherichia coli BW25113; dose 128.0 µg/ml
[10] = target: T1, Multidrug efflux pump subunit AcrB (Escherichia coli (strain K12)); experiment: Inhibition of AcrB in multidrug-resistant Escherichia coli BW25113 assessed as potentiation of chloramphenicol-induced antibacterial activity by measuring chloramphenicol MIC at 16 ug/ml by checkerboard titration method (reference value: 8 ug/ml); conditions: dose 16.0 µg/ml
[11] = target: T1, Multidrug efflux pump subunit AcrB (Escherichia coli (strain K12)); experiment: Inhibition of AcrB in multidrug-resistant Escherichia coli BW25113 assessed as potentiation of tetraphenylphosphonium-induced antibacterial activity by measuring tetraphenylphosphonium MIC at 8 ug/ml by checkerboard titration method (reference value: 1024 ug/ml); conditions: dose 8.0 µg/ml
[12] = target: T1, Multidrug efflux pump subunit AcrB (Escherichia coli (strain K12)); conditions: Escherichia coli BW25113; dose 16.0 µg/ml
[13] = target: T1, Multidrug efflux pump subunit AcrB (Escherichia coli (strain K12)); experiment: Inhibition of AcrB in multidrug-resistant Escherichia coli BW25113 assessed as potentiation of erythromycin-induced antibacterial activity by measuring erythromycin MIC at 16 ug/ml by checkerboard titration method (reference value: 64 ug/ml); conditions: dose 16.0 µg/ml
[14] = target: T1, Multidrug efflux pump subunit AcrB (Escherichia coli (strain K12)); experiment: Inhibition of AcrB in multidrug-resistant Escherichia coli BW25113 assessed as potentiation of erythromycin-induced antibacterial activity by measuring erythromycin MIC at 128 ug/ml by checkerboard titration method (reference value: 64 ug/ml); conditions: dose 128.0 µg/ml
[15] = target: T1, Multidrug efflux pump subunit AcrB (Escherichia coli (strain K12)); experiment: Inhibition of AcrB in multidrug-resistant Escherichia coli BW25113 assessed as potentiation of tetraphenylphosphonium-induced antibacterial activity by measuring tetraphenylphosphonium MIC at 64 ug/ml by checkerboard titration method (reference value: 1024 ug/ml); conditions: dose 64.0 µg/ml
[16] = tested on: Cell membrane; experiment: Induction of outer membrane permeabilization in wild type Escherichia coli BW25113 assessed as increase in nitrocefin hydrolysis at 128 ug/ml in presence of CCCP by spectroscopic analysis; conditions: dose 128 µg/ml
In short: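 Intact E. coli were treated with 10 μM CCCP to block nitrocefin efflux, then given compound, nothing, or polymyxin B as permeabilizer control. Nitrocefin was added, and hydrolysis by periplasmic β-lactamase was followed as the rise in absorbance at 490 nm. Duplicate experiments were run on different days.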

| SMILES | MIC [1] [µg/mL] | MIC [2] [µg/mL] | inhibition [3] | MIC [4] [µg/mL] | MIC [5] [µg/mL] | MIC [6] [µg/mL] | MIC [7] [µg/mL] | MIC [8] [µg/mL] | MIC [9] [µg/mL] | MIC [10] [µg/mL] | MIC [11] [µg/mL] | MIC [12] [µg/mL] | MIC [13] [µg/mL] | MIC [14] [µg/mL] | MIC [15] [µg/mL] | Activity [16] |
| --- | --- | --- | --- | --- | --- | --- | --- | --- | --- | --- | --- | --- | --- | --- | --- | --- |
| CC1(C)CCc2c(C(=O)O)cc3c(OCc4ccccc4)cccc3c2O1 | 1020 | 0.01 | Active | 64 | 8 | 0.06 | 512 | > 512 | 16 (≈ 44.1 µM) | 8 | 1020 | 16 (≈ 44.1 µM) | 64 | 32 | 256 | Not Active |
| CC1(C)CCc2c(Cn3cnnn3)cc3c(OCc4ccccc4)cccc3c2O1 | 1020 | 0.03 | Active | 1020 | 8 | 0.06 | 1020 | > 512 | 16 (≈ 40 µM) | 8 | 1020 | 16 (≈ 40 µM) | 64 | 64 | 1020 |  |
| CC1(C)CCc2c(-c3nnco3)cc3c(OCc4ccc([N+](=O)[O-])cc4)cccc3c2O1 | 1020 | 0.06 | Active | 1020 | 8 | 0.06 | 1020 | > 512 | 16 (≈ 37.1 µM) | 8 | 1020 | 16 (≈ 37.1 µM) | 64 | 32 | 1020 |  |
| CC1(C)CC(=O)c2ccc(OCC(=O)Nc3ccc(C#N)c(C(F)(F)F)c3)cc2O1 | 1020 |  |  |  | 8 | 0.06 | 512 | > 512 | 16 (≈ 38.2 µM) | 8 | 1020 | 16 (≈ 38.2 µM) | 64 |  | 256 |  |
| CC1(C)CCc2c(-c3nnco3)cc3c(OCc4ccc(C#N)cc4)cccc3c2O1 | 1020 | 0.06 |  | 512 | 8 | 0.06 | 1020 | > 512 | 16 (≈ 38.9 µM) | 4 | 1020 | 16 (≈ 38.9 µM) | 64 | 32 | 512 | Not Active |
| CC1(C)CC(=O)c2ccc(OCCNC3CCCC3)cc2O1 | 512 | 0.03 |  | 512 | 8 | 0.03 | 512 | > 512 | 16 (≈ 52.7 µM) | 8 | 512 | 16 (≈ 52.7 µM) | 64 | 64 | 512 | Not Active |
| CC1CN(C(=O)c2cc3c(OCc4c(Cl)cccc4Cl)cccc3c3c2CCC(C)(C)O3)CC(C)O1 (centres undefined) | 1020 | 0.03 | Active | 1020 | 8 | 0.03 | 1020 |  | 16 (≈ 30.3 µM) | 8 | 1020 | 16 (≈ 30.3 µM) | 64 | 64 | 1020 |  |
| Cc1ccccc1COc1cccc2c3c(c(-c4nnco4)cc12)CCC(C)(C)O3 | 512 | 0.06 | Active | 256 | 8 | 0.06 | 512 | > 512 | 16 (≈ 40 µM) | 8 | 512 | 16 (≈ 40 µM) | 64 | 16 | 512 |  |
| CC1(C)CCc2c(C(=O)N3CCOCC3)cc3c(OCc4ccc(C(F)(F)F)cc4)cccc3c2O1 | 512 | 0.06 |  | 256 | 8 | 0.06 | 512 | > 512 | 16 (≈ 32 µM) | 8 | 512 | 16 (≈ 32 µM) | 64 | 16 | 512 | Not Active |
| COc1cccc(COc2cccc3c4c(c(C(=O)N5CCOCC5)cc23)CCC(C)(C)O4)c1 | 512 | 0.06 |  | 128 | 4 | 0.06 | 512 | > 512 | 16 (≈ 34.7 µM) | 4 | 512 | 16 (≈ 34.7 µM) | 64 | 16 | 256 | Not Active |
| CNC(=O)c1ccc(COc2cccc3c4c(c(Cn5cnnn5)cc23)CCC(C)(C)O4)cc1 | 1020 | 0.06 |  | 1020 | 8 | 0.06 | 1020 | > 512 | 16 (≈ 35 µM) | 8 | 1020 | 16 (≈ 35 µM) | 64 | 32 | 1020 |  |
| COc1cccc(COc2cccc3c4c(c(-c5nnco5)cc23)CCC(C)(C)O4)c1 | 1020 | 0.06 |  | 512 | 8 | 0.06 | 1020 | > 512 | 16 (≈ 38.4 µM) | 8 | 1020 | 16 (≈ 38.4 µM) | 64 | 32 | 512 | Not Active |
| C=CC(=O)Nc1ccc(COc2cccc3c4c(c(Cn5cnnn5)cc23)CCC(C)(C)O4)cc1 | 1020 | 0.06 |  | 1020 | 8 | 0.06 | 1020 | > 512 | 16 (≈ 34.1 µM) | 8 | 1020 | 16 (≈ 34.1 µM) | 64 | 32 | 1020 |  |
